These entries were drawn from the full list.
Apaf1 activ – activates human Apaf-1 apoptosome; actives 0.31% (n = 330,000); Apaf-1 apoptosome caspase-3 activation, DEVD-Rh110 fluorescence; active compounds read low; activity change, negative = activation, % at 20 µM; O14727; AID 489031;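 active = activity change at or below -40% at 20 µM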
Target sequence (O14727 whole entry, looked up): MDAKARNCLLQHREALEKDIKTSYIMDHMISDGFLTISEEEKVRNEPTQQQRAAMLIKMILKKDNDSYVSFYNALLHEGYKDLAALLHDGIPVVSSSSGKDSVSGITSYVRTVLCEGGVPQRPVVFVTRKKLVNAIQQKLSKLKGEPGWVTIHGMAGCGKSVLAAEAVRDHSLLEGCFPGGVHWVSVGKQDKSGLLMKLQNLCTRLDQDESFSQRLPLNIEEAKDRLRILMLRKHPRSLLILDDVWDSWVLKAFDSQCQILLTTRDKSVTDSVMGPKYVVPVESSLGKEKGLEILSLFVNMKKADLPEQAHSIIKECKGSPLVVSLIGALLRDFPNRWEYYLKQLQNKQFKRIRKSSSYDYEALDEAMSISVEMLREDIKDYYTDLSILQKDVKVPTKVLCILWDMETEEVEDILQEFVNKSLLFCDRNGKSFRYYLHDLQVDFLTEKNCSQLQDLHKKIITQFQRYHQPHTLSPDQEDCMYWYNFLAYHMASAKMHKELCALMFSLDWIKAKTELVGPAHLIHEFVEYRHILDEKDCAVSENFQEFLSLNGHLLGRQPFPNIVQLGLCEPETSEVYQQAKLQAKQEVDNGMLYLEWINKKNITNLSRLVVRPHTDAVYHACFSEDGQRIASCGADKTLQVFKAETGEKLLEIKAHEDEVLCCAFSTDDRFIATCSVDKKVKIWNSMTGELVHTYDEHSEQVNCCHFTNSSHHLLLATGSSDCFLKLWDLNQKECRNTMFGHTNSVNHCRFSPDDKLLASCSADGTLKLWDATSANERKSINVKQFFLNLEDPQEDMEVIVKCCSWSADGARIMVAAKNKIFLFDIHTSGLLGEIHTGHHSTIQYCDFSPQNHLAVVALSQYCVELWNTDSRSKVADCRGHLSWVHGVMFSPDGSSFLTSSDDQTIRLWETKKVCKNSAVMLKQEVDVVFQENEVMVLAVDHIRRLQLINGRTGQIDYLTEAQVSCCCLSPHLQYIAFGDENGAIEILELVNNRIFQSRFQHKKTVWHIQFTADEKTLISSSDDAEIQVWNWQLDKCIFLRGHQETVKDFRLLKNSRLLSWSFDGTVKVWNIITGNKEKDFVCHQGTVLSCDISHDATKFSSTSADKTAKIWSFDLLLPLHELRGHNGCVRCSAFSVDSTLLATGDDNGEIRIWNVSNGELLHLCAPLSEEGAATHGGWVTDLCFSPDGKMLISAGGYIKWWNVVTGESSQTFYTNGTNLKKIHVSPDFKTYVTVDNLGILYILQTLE
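system = biochemical Apaf-1 apoptosome reconstitution | buffer or medium = 20 mM HEPES pH 7.5 with CHAPS, BSA | also added = dATP and cytochrome c as apoptosome triggers, (Z-DEVD)2-Rh110 substrate | incubation = 30 min compound preincubation and 50 min reaction, both room temperature | measured by = fluorescence, 540 nm emission, 480 nm excitation | read-out basis = Caspase-3 cleavage activity downstream of Apaf-1 activation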
Rh110 interf act – counter-screen for Apaf-1 activators: fluorescence interference; shares compounds with Apaf1 activ; Rh110 fluorescence interference, quenched caspase reaction, Ex480/Em540; fluorescence interference (activity change), % at 20 µM, hits read low; 980 tested, under 10 active; AID 504616;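 active = mean activity change at or below -40% when tested at 20 µM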
Apaf-1 act conf – Apaf-1 (human) activation, single-dose confirmed | shares compounds with Apaf1 activ | reconstituted apoptosome caspase-3 activity, DEVD-Rh110 fluorescence; active compounds read low | activity change, negative = activation, % at 20 µM | actives 5% (n = 980) | AID 504617;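 active = mean activity change at or below -40%, meaning activation of 40% or more, at 20 µM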
Apaf1 act interf – Apaf-1 activator counter-screen fluorescence artifact; shares compounds with Apaf1 activ; EC50, µM; fluorescence interference counterscreen, Apaf-1 activator assay; 55 tested, under 10 active; call rule not given here
An asterisk follows results filed as active; nt = not tested or not shown.

SMILES	Apaf1 activ	Rh110 interf act	Apaf-1 act conf	others
O=C(NCc1cccs1)c1cccnc1C(=O)O	-79.2*	4.5	13.5
N#Cc1c(N)n(CCOC(=O)c2cccc(Br)c2)c2nc3ccccc3nc12	45.9	nt	nt
O=c1[nH]c(Nc2ccccc2)cc2cc(Br)ccc12	97.9	nt	nt
COC1=C(Nc2ccccc2OC)C(=O)c2ccccc2C1=O	54.5	nt	nt
N#Cc1c(NCCCO)nc(NCc2ccccc2)c2c1CCN(Cc1ccccc1)C2	69.0	nt	nt
O=C(NCCO)Nc1ccc2nc(-c3ccco3)c(-c3ccco3)nc2c1	70.6	nt	nt
CCOC(=O)CNc1ccc2c(c1)OCO2	40.0	nt	nt
COc1ccccc1C1/C(=C(\O)c2ccc3c(c2)OCCO3)C(=O)C(=O)N1CCCn1ccnc1 (centres undefined)	45.0	nt	nt
CCCCCCCCCCC[N+](C)(C)CC/C=C1/c2ccccc2Sc2ccc(Cl)cc21	74.9	nt	nt
O=C1Cc2ccccc2C(=O)N1OCc1ccc(Cl)cc1	95.3	nt	nt
C=C(C)C(=O)Nc1cccc(C2=NOC3(C2)C[C@@H](C(N)=O)N(C(=O)/C(C)=C/C)C3)c1 (some centres undefined)	-288.2*	-1.0	-119.6*	Apaf1 act interf=>100
O=C(/C=C/c1ccoc1)c1ccccc1O	-133.5*	-0.9	9.0
Cc1[nH]n(-c2ccccc2)c(=O)c1C(c1ccc(C(=O)O)cc1)c1c(C)[nH]n(-c2ccccc2)c1=O	70.6	nt	nt
Cc1[nH]n(-c2ccccc2)c(=O)c1C(c1cccc([N+](=O)[O-])c1)c1c(C)[nH]n(-c2ccccc2)c1=O	64.1	nt	nt
CCn1c2ccccc2c2c3ncc4cccn4c3ccc21	61.7	nt	nt
Cc1ccc(NC(=O)N2CCCC2C(=O)Nc2ccc3c(c2)OCCO3)cc1 (centres undefined)	-82.8*	-1.2	10.5
COc1ccccc1-c1oc2ccccc2c1C#CC1(N)CCCCC1	68.1	nt	nt
C#CCOCCOCCOCCNc1nc(N2CCN(C(=O)CCCCCCCCCCNC(=O)[C@H](CCCN=C(N)N)n3cc(C[C@@H](C)CC)nn3)CC2)nc(N2CCN(C(=O)CCCCCCCCCCNC(=O)[C@@H]([C@H](C)CC)n3cc(CCCCCN)nn3)CC2)n1	80.1	nt	nt
CC(CNc1ccccc1O)C(=O)O (centres undefined)	-165.1*	4.3	-81.3*	Apaf1 act interf=>100
COc1ccc(C(CNC(=O)c2cc3c(s2)CCC(C)C3)N2CCCC2)cc1 (centres undefined)	60.6	nt	nt
COc1cc(/C=C/c2nc(N)nc(-c3ccccc3O)n2)cc(OC)c1OC	-517.1*	14.1	17.4
CN(Cc1ccccc1)S(=O)(=O)c1cn(C)cn1	-113.1*	7.3	13.7
COc1ccccc1OCC(=O)NCC1CCCN(C(=O)c2ccccc2SC)C1 (centres undefined)	50.9	nt	nt
CC(NC(=O)Nc1ccc(F)cc1)c1ccc2c(c1)OCO2 (centres undefined)	-71.5*	20.9	0.3
CCN(Cc1ccccc1)C(=O)C1CCC(CNc2c(N3CCOCC3)c(=O)c2=O)CC1 (centres undefined)	-410.3*	9.9	0.9
SMILES	Apaf1 activ	Rh110 interf act	Apaf-1 act conf	others
CCOC(=O)N1CCN(S(=O)(=O)N2CCCC(C(=O)NCCCN3CCCCC3CC)C2)CC1 (centres undefined)	-60.6*	1.4	17.7
O=C(CSc1nnc(-c2ccc(F)cc2)n1CC1CCCO1)NCc1ccco1 (centres undefined)	53.6	nt	nt
O=C(OCC(=O)N1CCC(c2ccccc2)=N1)c1ccc([N+](=O)[O-])s1	51.6	nt	nt
CCCCCCOC(=O)C(C#N)c1nc2ccccc2nc1N1CCN(CC)CC1 (centres undefined)	41.7	nt	nt
O=c1[nH]c(Nc2ccccn2)cc2ccccc12	91.0	nt	nt
CCC[C@@H](CN1CCC[C@H]1CN1C(N)=NC[C@H]1C(C)C)N1C[C@@H](Cc2ccccc2)N(CCCC2CCCC2)C1=N	45.6	nt	nt
CCCCNc1cc(NC(C)=O)cc2cc(OC)c(OC)cc12	61.8	nt	nt
O=C(NCc1ccccn1)c1ccc2c(=O)n3nc(Nc4ccccc4)sc3nc2c1	-43.1*	-4.2	-38.3
CCn1cc(C(=O)NCCCOC)c(=O)c2cc(S(=O)(=O)N(C)C)ccc21	-303.4*	-4.8	7.8
COc1ccc2[nH]c3c(c2c1)CCN1C(=O)C(CC(=O)NCCC2=CCCCC2)C[C@H](C(=O)N2CCOCC2)[C@@]31CCC1CCCC1 (some centres undefined)	43.7	nt	nt
Cc1ccc(-c2ccc(/C=N\NC(=O)C3C(=O)NCC3c3ccccc3)o2)cc1Cl (centres undefined)	42.7	nt	nt
